The source made the active and inactive calls. The rule behind the calls is not given here.
Legend:
MCF7 [1] = assay: Induction of apoptosis in human MCF7 cells assessed as decrease in Bcl2 protein expression at 0.5 to 1 uM after 48 hrs by Western blot method; type: functional, cell-based
Method in brief: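 MCF-7 cells exposed to 0–1 μM compound for 48 h, then lysed on ice. Lysate (20 μg protein) run on 8–12% SDS-PAGE and transferred to PVDF. Probed overnight at 4 °C with primary antibodies, then fluorescent secondaries. Band densities normalized to β-actin. Mean ± SD of three independent experiments.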

Bel-7402 = assay: Cell cycle arrest in human Bel7402 cells assessed as accumulation at S phase at 1 uM after 48 hrs by propidium iodide staining based flow cytometry (reference value: 8.78%); type: functional
MCF7 [2] = assay: Induction of apoptosis in human MCF7 cells assessed as necrotic cells at 0.25 uM after 24 hrs by Annexin-V FITC/propidium iodide staining based flow cytometry (reference value: 0.102%); type: functional
MCF7 [3] = assay: Induction of apoptosis in human MCF7 cells assessed as necrotic cells at 0.5 uM after 24 hrs by Annexin-V FITC/propidium iodide staining based flow cytometry (reference value: 0.102%); type: functional
MGC-803 = assay: Antiproliferative activity against human MGC803 cells after 72 hrs by MTT assay; type: functional, cell-based; conditions: MGC-803, 72 h
Method in brief: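 MGC-803 and MCF-7 cells grown in DMEM (MCF-7 with 1× NEAA); Bel-7402 and K562 grown in RPMI 1640; all media with 10% FBS. Cells seeded at 3500/well, pre-incubated 24 h, then exposed to compounds in fresh medium (DMSO ≤0.25%) for 72 h at 37 °C. MTT read-out at 570 nm. Quadruplicate wells, repeated three times; means ± SD (n = 3).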

MCF7 [4] = assay: Cell cycle arrest in human MCF7 cells assessed as accumulation at S phase at 0.5 uM after 48 hrs by propidium iodide staining based flow cytometry (reference value: 37.18%); type: functional
Method in brief: (§1)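 MCF-7 cells, 5 × 10^4 per well, seeded overnight, then exposed to 0.125–1 μM compound, or DMSO, for 48 h. Ethanol-fixed (70%, −20 °C, 12 h) and stained with PI/RNase at 37 °C for 30 min. Phase distribution determined by flow cytometry.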

MCF7 [5] = assay: Induction of apoptosis in human MCF7 cells assessed as necrotic cells at 0.125 uM after 24 hrs by Annexin-V FITC/propidium iodide staining based flow cytometry (reference value: 0.102%); type: functional
MCF7 [6] = assay: Induction of apoptosis in human MCF7 cells assessed as late apoptotic cells at 0.25 uM after 24 hrs by Annexin-V FITC/propidium iodide staining based flow cytometry (reference value: 0.255%); type: functional
Mus musculus [7] = assay: Toxicity in Balb/c nude mouse xenografted with human MCF7 cells assessed as morphological changes in spleen at 20 mg/kg/day, iv for 4 weeks by hematoxylin and eosin staining based microscopic method; type: organism-based; conditions: in vivo, 672 h
Method in brief: (§2)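 Male BALB/c nude mice aged six weeks received 1 × 10^6 MCF-7 cells subcutaneously in the right flank. After 7 d they were randomized and dosed 20 mg/kg iv once daily in 10% DMF/2% poloxamer/88% saline; saline control. Heart, liver, spleen, lung and kidney were fixed in 4% paraformaldehyde, paraffin-embedded, sectioned at 5 μm, H&E stained and examined microscopically.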

MCF7 [8] = assay: Cell cycle arrest in human MCF7 cells assessed as accumulation at S phase at 0.125 uM after 48 hrs by propidium iodide staining based flow cytometry (reference value: 37.18%); type: functional; method in brief: as §1
MCF7 [9] = assay: Induction of apoptosis in human MCF7 cells assessed as early apoptotic cells at 0.125 uM after 24 hrs by Annexin-V FITC/propidium iodide staining based flow cytometry (reference value: 2.65%); type: functional
Mus musculus [10] = assay: Toxicity in Balb/c nude mouse xenografted with human MCF7 cells assessed as morphological changes in lungs at 20 mg/kg/day, iv for 4 weeks by hematoxylin and eosin staining based microscopic method; type: organism-based; conditions: in vivo, 672 h; method in brief: as §2
MCF7 [11] = assay: Induction of apoptosis in human MCF7 cells assessed as live cells at 0.25 uM after 24 hrs by Annexin-V FITC/propidium iodide staining based flow cytometry (reference value: 97%); type: functional
MCF7 [12] = assay: Induction of apoptosis in human MCF7 cells assessed as increase in Bad protein expression at 0.5 to 1 uM after 48 hrs by Western blot method; type: functional, cell-based
Method in brief: (§3)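 MCF-7 cells were treated at 0, 0.125, 0.25, 0.5 or 1 μM for 48 h, washed in ice-cold PBS and lysed on ice for 20 min. Lysates were spun at 13,000 g, 4 °C. 20 μg protein was run on SDS-PAGE and blotted to PVDF, probed overnight at 4 °C with primary antibodies, then with fluorescent secondary antibodies. Band density was expressed relative to β-actin; three independent experiments.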

[13] = molecular target: T1, M-phase inducer phosphatase 3 (Homo sapiens) (UniProt P30307); assay: Induction of cdc25c phosphorylation in human MCF7 cells after 48 hrs by Western blot method; type: cell-based; method in brief: as §3
T1 sequence (whole entry): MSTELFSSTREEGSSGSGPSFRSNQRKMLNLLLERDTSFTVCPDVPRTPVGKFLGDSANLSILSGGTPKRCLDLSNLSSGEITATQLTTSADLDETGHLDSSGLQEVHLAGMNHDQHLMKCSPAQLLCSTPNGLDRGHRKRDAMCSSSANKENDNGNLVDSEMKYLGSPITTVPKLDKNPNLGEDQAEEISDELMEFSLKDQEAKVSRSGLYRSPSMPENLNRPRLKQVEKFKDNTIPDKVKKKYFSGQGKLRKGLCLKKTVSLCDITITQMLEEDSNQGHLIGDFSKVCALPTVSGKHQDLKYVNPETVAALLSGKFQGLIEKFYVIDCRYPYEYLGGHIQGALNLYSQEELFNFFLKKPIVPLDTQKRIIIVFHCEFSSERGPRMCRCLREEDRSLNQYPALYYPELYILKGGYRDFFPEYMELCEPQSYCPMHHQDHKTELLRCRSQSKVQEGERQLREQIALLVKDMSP

MCF7 [14] = assay: Cell cycle arrest in human MCF7 cells assessed as accumulation at G1 phase at 0.125 uM after 48 hrs by propidium iodide staining based flow cytometry (reference value: 49.77%); type: functional; method in brief: as §1
MCF7 [15] = assay: Cell cycle arrest in human MCF7 cells assessed as accumulation at S phase at 1 uM after 48 hrs by propidium iodide staining based flow cytometry (reference value: 37.18%); type: functional; method in brief: as §1

IC50 (MGC-803): 1030 nM
Activity [13]: Dose-dependent effect
Structure (SMILES): C=C1C(=O)[C@]23[C@H](OC(=O)/C=C/c4ccccc4)[C@H]1CC[C@H]2[C@]12C=CCC(C)(C)[C@H]1[C@H](O)[C@]3(O)OC2
Activity (MCF7 [1]): Active
Activity (Bel-7402): 8.51%
Activity (MCF7 [2]): 2.39%
Activity (MCF7 [3]): 2.18%
Activity (MCF7 [4]): 31.9%
Activity (MCF7 [5]): 1.14%
Activity (MCF7 [6]): 19.6%
Activity (Mus musculus [7]): Non-Toxic
Activity (MCF7 [8]): 33.93%
Activity (MCF7 [9]): 4.64%
Activity (Mus musculus [10]): Non-Toxic
Activity (MCF7 [11]): 69.7%
Activity (MCF7 [12]): Active
Activity (MCF7 [14]): 49.27%
Activity (MCF7 [15]): 30.01%

Reference: ChEMBL document CHEMBL3997810, “A Novel Potent Anticancer Compound Optimized from a Natural Oridonin Scaffold Induces Apoptosis and Cell Cycle Arrest through the Mitochondrial Pathway” (J Med Chem, 2017)
